Assay: Effective dose against human immuno deficiency virus-1/Ba-L in vitro in human monocyte-derived macrophages (MDM) cells
Format: functional
Details: for EC50: read-out: ED50 (the source's name)
Procedure, shortened: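 Primary human monocytes (elutriated, ≥95% pure) differentiated 7 days into MDM in DMEM/10% heat-inactivated FCS; 1 million cells pretreated 1 h with a range of concentrations, then infected with HIV-1/BaL (10 000 TCID50, moi 0.01) for 24 h at 37 °C, washed, refed; medium and drug renewed twice weekly. Supernatant RT activity summed as cumulative RT; ED50/70/90 by Chou software; triplicate, two donors.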

Row | Structure (SMILES) | EC50 | ED70 | ED90
1 | CC(=O)N[C@@H](CS)C(=O)NCCSC(=O)C(C)(C)C | 145 µM | 185 µM | 270 µM
2 | CC(=O)N[C@@H](CSC(=O)c1ccccc1)C(=O)NCCSC(=O)C(C)C | 165 µM | 205 µM | 285 µM
3 | CC(=O)N[C@@H](CS)C(=O)NCCS | 40 µM | 75 µM | 200 µM

Second part, led by results:

Row | EC50 | Structure (SMILES) | ED70 | ED90
4 | 45 µM | CC(=O)N[C@@H](CS)C(=O)NCCSC(C)=O | 80 µM | 195 µM
5 | 45 µM | CC(=O)N[C@@H](CSC(C)=O)C(=O)NCCSC(=O)C(C)C | 55 µM | 80 µM
6 | 110 µM | CC(=O)N[C@@H](CS)C(=O)NCCSC(=O)C(C)C | 175 µM | 380 µM
